According to ChEMBL document CHEMBL1132387, “N-arylpiperazinone inhibitors of farnesyltransferase: discovery and biological activity” (J Med Chem, 1999):
“And” between values parts separate entries of the source, which are not always exact repeats. Identical values can stand only once. One block for each molecule: values may come before it.

Tests used:
[1] = target: Protein farnesyltransferase (Homo sapiens, UniProt P49354+P49356); experiment: Inhibition of [3H]FPP incorporation into recombinant human K-Ras by Farnesyltransferase; assay type: protein-complex assay
Procedure, shortened: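 FTase-catalyzed incorporation of [³H]FPP into recombinant human K-Ras protein. IC50 is the compound concentration giving 50% inhibition of that incorporation.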

[2] = tested on: Rat1; experiment: Inhibition of anchorage-independent growth by 90% in human H-ras-transformed RAT1 cells in soft agar; assay type: functional; conditions: Rattus norvegicus
Procedure, shortened: (§1)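 RAT1 cells transformed with human H- or K-ras were suspended in soft agar to measure colony formation. IC90 is the concentration inhibiting anchorage-independent growth by 90% relative to vehicle-treated control. Values are reported as ranges.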

[3] = target: Geranylgeranyl transferase type I (Homo sapiens, UniProt P49354+P53609); experiment: Inhibition of [3H]GGPP incorporation into recombinant human RhoA by Geranylgeranyl transferase type I; assay type: protein-complex assay
Procedure, shortened: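 GGTase I-catalyzed incorporation of [³H]GGPP into recombinant human RhoA protein. IC50 is the concentration giving 50% inhibition.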

[4] = tested on: Rat1; experiment: Highest concentration compatible with 80% cell survival in cultured RAT1 cells; assay type: functional; conditions: Rattus norvegicus
Procedure, shortened: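 Normal RAT1 cells in culture, with viability read by MTT staining. The value is the highest compound concentration compatible with 80% cell survival.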

[5] = tested on: Rat1; experiment: Inhibition of anchorage independent growth of H-ras-transformed RAT1 cells on poly(HEMA) coated microtiter plate; assay type: functional, cell-based; conditions: Rattus norvegicus
Procedure, shortened: (§2)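 Anchorage-independent growth assay: cells grown on poly(HEMA)-coated microtiter plates. IC50 is the compound concentration that inhibits 50% of cell growth.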

[6] = tested on: Rat1; experiment: Inhibition of anchorage-independent growth by 90% of human K-ras-transformed RAT1 cells in soft agar; assay type: functional; conditions: Rattus norvegicus; procedure, shortened: as §1
[7] = tested on: DLD-1; experiment: Concentration required to inhibit growth of human tumor DLD1 cell line on poly(HEMA) coated microtiter plate; assay type: functional, cell-based; procedure, shortened: as §2
[8] = tested on: Rat1; experiment: Inhibition of anchorage-independent growth by 90% in human K-ras-transformed RAT1 cells in soft agar; assay type: functional; conditions: Rattus norvegicus; procedure, shortened: as §1
[9] = tested on: Mus musculus; experiment: Tumor growth inhibition against subcutaneously injected H-ras Rat1 cells in female nude mice after continuous infusion of 1.4 mg/kg/day; assay type: functional; conditions: route subcutaneous
Procedure, shortened: (§3)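 Female nude mice were injected subcutaneously with H- or K-ras-transformed RAT1 cells. Treatment began 24 h later with vehicle (50% DMSO/water) or compound, n = 8–10, for about 14 days. Dosing was once-daily subcutaneous injection or continuous sc infusion by implanted Alzet osmotic pump. Tumor growth inhibition is relative to vehicle controls.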

[10] = tested on: Mus musculus; experiment: Tumor growth inhibition against subcutaneously injected H-ras-Rat1 cells in female nude mice after continuous infusion of 14 mg/kg/day; assay type: functional; conditions: route subcutaneous; procedure, shortened: as §3
[11] = tested on: MCF7; experiment: Concentration required to inhibit growth of human tumor MCF-7 cells line on poly(HEMA) coated microtiter plate; assay type: functional, cell-based; procedure, shortened: as §2

Structure (SMILES): CCCC[C@H]1CN(C(=O)c2cccc3ccccc23)CCN1C[C@@H](N)S
IC50 [1]: 1 nM

Structure (SMILES): CCCC[C@H]1CN(C(=O)c2cccc3ccccc23)CCN1Cc1c[nH]cn1
IC50 [1]: 7300 nM

Structure (SMILES): CCS(=O)(=O)C[C@@H]1CN(c2cccc(Cl)c2)C(=O)CN1Cc1cncn1Cc1ccc(C#N)cc1
IC50 [7]: 1500 nM | IC50 [1]: 0.18 nM | IC90 [2]: 30 nM | IC90 [8]: 1000 nM | IC50 [3]: > 100000 nM | Tumor growth inhibition [9]: 73% | Tumor growth inhibition [10]: 100% and 60% | IC20 [4]: > 100000 nM | IC50 [5]: 8 nM | IC50 [11]: 5 nM

Structure (SMILES): C[C@@H]1CN(c2cccc(Cl)c2)C(=O)CN1Cc1cncn1Cc1ccc(C#N)cc1
IC50 [1]: 80 nM

Structure (SMILES): CCCC[C@H]1CN(C(=O)c2cccc3ccccc23)CCN1Cc1cncn1Cc1ccccc1
IC50 [1]: 495 nM

More lines, in order of falling IC50 [1], values ahead:

IC50 [1]: 21 nM
Structure (SMILES): CCCC[C@H]1CN(C(=O)c2cccc3ccccc23)CCN1Cc1cncn1Cc1ccc(C#N)cc1

IC50 [1]: 9 nM
Structure (SMILES): C[C@H]1CN(c2cccc(Cl)c2)C(=O)CN1Cc1cncn1Cc1ccc(C#N)cc1

IC50 [1]: 0.44 nM | IC50 [3]: 10000 nM
Structure (SMILES): CCCC[C@H]1CN(c2cccc(C)c2C)C(=O)CN1Cc1cncn1Cc1ccc(C#N)cc1
IC90 [2]: 100 nM | IC20 [4]: 25000 nM | IC50 [5]: 28 nM | IC90 [6]: 2500 nM

IC50 [1]: 0.11 nM
Structure (SMILES): CCCC[C@H]1CN(c2cccc(Cl)c2)C(=O)CN1Cc1cncn1Cc1ccc(C#N)cc1
